# According to the M2OR odorant receptor database:
# Columns and labels:
# Details in all cases: stereoisomer not certain
# UniProt Q8VF52 = target: T1, UniProt Q8VF52
# T1 sequence (whole entry): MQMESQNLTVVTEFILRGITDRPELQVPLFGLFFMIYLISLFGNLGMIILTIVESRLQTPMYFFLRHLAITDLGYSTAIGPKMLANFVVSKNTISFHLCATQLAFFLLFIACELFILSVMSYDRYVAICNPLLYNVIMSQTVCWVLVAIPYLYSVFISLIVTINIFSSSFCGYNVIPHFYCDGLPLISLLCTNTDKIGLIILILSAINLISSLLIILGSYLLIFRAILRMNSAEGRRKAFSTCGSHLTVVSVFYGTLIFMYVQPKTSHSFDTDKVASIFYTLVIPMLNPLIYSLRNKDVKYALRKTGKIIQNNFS
# How it was run: (§1)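 Each entry records the cell line, G-protein, co-transfected protein and tags used. Methods varied with the source, often transient luciferase assays in mammalian cell lines. A receptor–molecule pair is called responsive (active) if the original authors judged its signal statistically different from baseline and non-responsive (inactive) otherwise.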
# UniProt Q8VFM8 = target: T2, UniProt Q8VFM8
# T2 sequence (whole entry): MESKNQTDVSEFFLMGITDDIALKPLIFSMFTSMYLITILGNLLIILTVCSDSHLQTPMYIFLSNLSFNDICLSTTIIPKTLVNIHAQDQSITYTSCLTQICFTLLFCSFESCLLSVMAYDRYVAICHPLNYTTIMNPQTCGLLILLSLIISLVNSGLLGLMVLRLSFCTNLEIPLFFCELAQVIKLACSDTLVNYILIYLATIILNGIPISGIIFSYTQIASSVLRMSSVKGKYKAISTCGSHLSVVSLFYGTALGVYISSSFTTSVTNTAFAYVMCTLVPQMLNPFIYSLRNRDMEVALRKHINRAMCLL
# How it was run: as §1
# UniProt Q8VFP5 = target: T3, UniProt Q8VFP5
# T3 sequence (whole entry): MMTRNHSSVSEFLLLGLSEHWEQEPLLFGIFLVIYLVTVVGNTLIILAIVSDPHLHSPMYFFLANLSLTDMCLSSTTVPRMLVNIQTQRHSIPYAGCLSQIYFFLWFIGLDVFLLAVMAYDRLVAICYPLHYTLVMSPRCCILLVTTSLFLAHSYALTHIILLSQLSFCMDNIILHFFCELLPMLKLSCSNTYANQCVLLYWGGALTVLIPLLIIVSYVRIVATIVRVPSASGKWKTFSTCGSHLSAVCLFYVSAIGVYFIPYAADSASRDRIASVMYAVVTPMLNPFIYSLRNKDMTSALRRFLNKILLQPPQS
# How it was run: as §1
# UniProt Q8VG01 = target: T4, UniProt Q8VG01
# T4 sequence (whole entry): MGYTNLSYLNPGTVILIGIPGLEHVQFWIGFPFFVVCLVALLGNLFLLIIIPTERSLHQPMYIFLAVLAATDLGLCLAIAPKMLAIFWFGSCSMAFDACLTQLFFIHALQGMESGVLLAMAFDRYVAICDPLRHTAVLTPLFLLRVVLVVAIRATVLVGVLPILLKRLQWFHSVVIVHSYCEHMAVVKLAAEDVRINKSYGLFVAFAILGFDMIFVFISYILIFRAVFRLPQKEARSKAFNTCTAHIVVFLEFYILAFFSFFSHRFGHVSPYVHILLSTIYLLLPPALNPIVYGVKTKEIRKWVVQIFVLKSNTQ
# How it was run: as §1
# UniProt Q8VG27 = target: T5, UniProt Q8VG27
# T5 sequence (whole entry): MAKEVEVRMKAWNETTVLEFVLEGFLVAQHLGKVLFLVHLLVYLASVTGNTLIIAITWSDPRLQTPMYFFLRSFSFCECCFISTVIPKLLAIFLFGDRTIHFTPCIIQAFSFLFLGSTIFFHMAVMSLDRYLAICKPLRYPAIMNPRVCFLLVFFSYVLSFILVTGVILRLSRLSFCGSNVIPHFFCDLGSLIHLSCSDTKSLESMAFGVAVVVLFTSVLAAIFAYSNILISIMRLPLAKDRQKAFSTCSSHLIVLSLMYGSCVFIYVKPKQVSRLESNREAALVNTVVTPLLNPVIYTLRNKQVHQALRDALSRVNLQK
# How it was run: as §1
# UniProt Q8VG53 = target: T6, UniProt Q8VG53
# T6 sequence (whole entry): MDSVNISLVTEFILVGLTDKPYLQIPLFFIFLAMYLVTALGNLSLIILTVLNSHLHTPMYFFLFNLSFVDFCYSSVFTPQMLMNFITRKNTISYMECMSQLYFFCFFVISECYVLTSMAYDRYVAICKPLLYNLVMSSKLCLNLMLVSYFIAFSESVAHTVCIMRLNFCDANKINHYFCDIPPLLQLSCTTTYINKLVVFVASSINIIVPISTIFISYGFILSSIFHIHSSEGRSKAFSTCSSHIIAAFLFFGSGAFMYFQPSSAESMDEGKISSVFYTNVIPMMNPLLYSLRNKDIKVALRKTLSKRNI
# How it was run: as §1
# UniProt Q8VG64 = target: T7, UniProt Q8VG64
# T7 sequence (whole entry): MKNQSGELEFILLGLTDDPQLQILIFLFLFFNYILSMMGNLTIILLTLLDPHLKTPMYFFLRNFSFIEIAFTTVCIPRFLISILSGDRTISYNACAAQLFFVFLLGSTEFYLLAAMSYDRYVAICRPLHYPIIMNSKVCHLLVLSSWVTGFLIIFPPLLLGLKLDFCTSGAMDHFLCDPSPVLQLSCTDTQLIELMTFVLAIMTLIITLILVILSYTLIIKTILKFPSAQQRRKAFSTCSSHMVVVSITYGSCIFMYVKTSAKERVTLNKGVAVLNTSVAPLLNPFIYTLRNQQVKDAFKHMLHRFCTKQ
# How it was run: as §1
# UniProt Q8VGB9 = target: T8, UniProt Q8VGB9
# T8 sequence (whole entry): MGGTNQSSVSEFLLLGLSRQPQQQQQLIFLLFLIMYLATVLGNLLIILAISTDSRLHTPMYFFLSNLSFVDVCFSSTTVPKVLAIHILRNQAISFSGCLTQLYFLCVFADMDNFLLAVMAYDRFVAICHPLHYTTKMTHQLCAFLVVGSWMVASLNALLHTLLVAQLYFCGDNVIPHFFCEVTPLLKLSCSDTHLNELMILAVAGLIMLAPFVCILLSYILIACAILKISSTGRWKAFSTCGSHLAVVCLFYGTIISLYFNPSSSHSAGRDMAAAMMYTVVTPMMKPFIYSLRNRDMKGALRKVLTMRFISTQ
# How it was run: as §1
# UniProt Q8VGC6 = target: T9, UniProt Q8VGC6
# T9 sequence (whole entry): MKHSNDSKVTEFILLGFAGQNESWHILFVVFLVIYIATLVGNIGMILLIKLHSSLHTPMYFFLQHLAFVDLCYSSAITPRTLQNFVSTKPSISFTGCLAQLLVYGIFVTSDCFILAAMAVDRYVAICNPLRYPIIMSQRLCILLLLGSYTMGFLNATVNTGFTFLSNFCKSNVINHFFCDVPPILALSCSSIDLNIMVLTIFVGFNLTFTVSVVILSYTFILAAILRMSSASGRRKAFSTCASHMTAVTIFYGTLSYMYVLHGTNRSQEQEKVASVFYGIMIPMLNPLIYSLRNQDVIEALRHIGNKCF
# How it was run: as §1
# UniProt Q8VGJ3 = target: T10, UniProt Q8VGJ3
# T10 sequence (whole entry): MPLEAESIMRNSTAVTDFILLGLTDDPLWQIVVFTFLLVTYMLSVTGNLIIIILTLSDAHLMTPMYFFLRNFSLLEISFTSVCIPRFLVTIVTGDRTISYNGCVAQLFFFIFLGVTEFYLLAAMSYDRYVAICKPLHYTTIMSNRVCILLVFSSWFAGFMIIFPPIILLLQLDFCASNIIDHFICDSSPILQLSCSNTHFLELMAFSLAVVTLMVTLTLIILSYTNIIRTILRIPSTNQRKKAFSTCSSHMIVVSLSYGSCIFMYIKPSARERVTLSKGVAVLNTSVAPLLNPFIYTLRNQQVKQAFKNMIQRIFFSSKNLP
# How it was run: as §1
smiles,measurement,setting,value
O=Cc1ccccc1,odorant receptor agonist call,UniProt Q8VF52,inactive
same,odorant receptor agonist call,UniProt Q8VFM8,inactive
same,odorant receptor agonist call,UniProt Q8VFP5,inactive
same,odorant receptor agonist call,UniProt Q8VG01,inactive
same,odorant receptor agonist call,UniProt Q8VG27,inactive
same,odorant receptor agonist call,UniProt Q8VG53,inactive
same,odorant receptor agonist call,UniProt Q8VG64,inactive
same,odorant receptor agonist call,UniProt Q8VGB9,inactive
same,odorant receptor agonist call,UniProt Q8VGC6,inactive
same,odorant receptor agonist call,UniProt Q8VGJ3,active
